Drawing on ChEMBL document CHEMBL1132224, “Synthesis and in vitro multidrug resistance modulating activity of a series of dihydrobenzopyrans and tetrahydroquinolines” (J Med Chem, 1999), this text covers EC50, logP and Log kw for eleven compounds.

Series [1] concerns CCRF-CEM. In words: The compound was tested for inhibition of P-glycoprotein mediated daunomycin efflux in multidrug resistant CCRF-CEM vcr1000 cells. It is filed as functional, cell-based. The note with it: Homo sapiens. The gist of the method: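 Vincristine-selected CCRF-CEM vcr1000 T-lymphoblasts grown in RPMI1640 with 10% FCS, selecting agent removed at least 1 week before use. Cells at 1 × 10^6/mL preloaded with 3.2 µM daunomycin (final) for 30 min at 37 °C, pelleted, then resuspended in 37 °C medium with modulator (eight concentrations, 1:2.5 dilutions, 3 nM–500 µM range). Samples taken at 0, 60, 120, 180 and 240 s into ice-cold stop medium containing verapamil (10 µg/mL final). An exponential fit gives the first-order rate constant (Vmax/Km) as the slope at time zero. Efflux in parental CCRF-CEM cells, set to equal initial fluorescence, is subtracted as passive diffusion. EC50 comes from Vmax/Km versus concentration, as mean ± SD of at least three independent experiments.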

Series [2] is described as follows: Partition coefficient (logP). It is filed as physicochemical. The note with it: octanol/water. The gist of the method: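 Computed, not measured: fragmentation method of Ghose et al. on a topological basis. Structures built and minimized with the MM2 force field. Conformation-independent log P values.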
Series [3] is described as follows: Lipophilicity (log kw value) was determined. It is filed as physicochemical. The settings on record: reversed-phase HPLC, methanol/buffer pH 7.4. The method in brief: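 Reversed-phase HPLC on an RP-8 column (5 µm), eluent methanol/aqueous phase adjusted to pH 7.4 with 1/60 M Soerensen buffer, detection at 254 nm. log k′ measured at 70%, 60% and 50% methanol, then extrapolated to 0% methanol by linear regression to give log kw.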

In turn, `CC(C)(C)OC(=O)CN(Cc1ccccc1)[C@H]1c2cc(C#N)ccc2OC(C)(C)[C@@H]1O` came in with a half-maximal effective concentration (EC50) in series [1] of 2.43 µM. Also, in series [2], the lipophilicity (logP) stood at 3.76.

`CN[C@H]1c2cc(C#N)ccc2OC(C)(C)[C@@H]1O`: a half-maximal effect in series [1] (EC50) was put at 1430 µM. The same compound returned a lipophilicity (logP) in series [2] of 1.24.

For the compound `Cc1ccc(C(=O)N2c3ccccc3[C@H](N3CCN(Cc4ccccc4)CC3)[C@@H](O)[C@@H]2C)cc1`, the concentration giving a half-maximal response (EC50) in series [1] was determined as 0.43 µM. The compound also yielded a lipophilicity (logP) in series [2] of 4.51. In series [3], this compound displayed a Log kw of 6.1.

In series [1], `CC1(C)Oc2ccc(C#N)cc2[C@H](N2CCN(Cc3ccccc3)CC2)[C@H]1O` returned a concentration giving a half-maximal response (EC50) of 0.64 µM. In series [2], this compound gave a logP of 3.11. This compound yielded a Log kw in series [3] of 5.53.

As for `Cc1ccc(C(=O)O[C@H]2[C@H](C)Nc3ccccc3[C@@H]2N2CCCC2)cc1`, in series [1], the EC50 amounted to 5.64 µM. The logP in series [2] worked out at 3.92. In series [3], this compound returned a Log kw of 5.47.

In series [1], `CC1(C)Oc2ccc(C#N)cc2[C@H](NCc2ccccc2)[C@H]1O` came in with a concentration giving a half-maximal response (EC50) of 59.1 µM. Further, in series [2], the logP amounted to 3.12. Further, in series [3], the Log kw worked out at 4.35.

`Cc1ccc(C(=O)N2c3ccccc3[C@H](N3CCCC3)[C@@H](O)[C@@H]2C)cc1` displayed a 50% effective concentration (EC50) in series [1] of 7.98 µM. Further, in series [2], the logP was 3.34. In series [3], the Log kw is 4.2.

As to `CC(C)(C)OC(=O)CN[C@H]1c2cc(C#N)ccc2OC(C)(C)[C@@H]1O`, in series [1], the EC50 is 46.8 µM. In addition, in series [2], the lipophilicity (logP) was determined as 1.79.

On to `Cc1ccc(C(=O)N2c3ccccc3[C@H](NCc3ccccc3)[C@@H](O)[C@@H]2C)cc1`, for which a half-maximal effect in series [1] (EC50) was put at 3.26 µM. In series [2], this compound had a logP of 4.52. In series [3], this compound had a Log kw of 5.38.

In series [1], `CCN(CC)CCCC(C)N[C@H]1c2ccccc2N[C@@H](C)[C@@H]1OC(=O)c1ccc(C)cc1` (stereo partly drawn) yielded a concentration for a half-maximal effect (EC50) of 0.34 µM. In series [2], the logP turned out to be 4.78.

Take `CCN(CC)CCCC(C)N[C@H]1c2ccccc2N(C(=O)c2ccc(C)cc2)[C@@H](C)[C@@H]1O` (stereo partly drawn): in series [1], the EC50 came out at 1.96 µM. Also, the logP in series [2] was 4.2.

What is called EC50 is the concentration that produces a half-maximal response. The low end stands for an effect from little substance, the high end for a need for much substance. For orientation: logP means a log measure of how a compound divides between an organic and an aqueous phase.
